High-throughput results from PubChem.
This excerpt belongs to a sample that is enriched for hits.
HUVEC prolif 384: human endothelial cell proliferation inhibition. HUVEC proliferation, CellTiter-Glo luminescence, 72 h; active compounds read low. AID 648. viability, % at 10 µM (by protocol). 86,000 tested, 1.1% active;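 active = viability at or below 30%; inactive = viability above 30%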;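 also: 100% = median luminescence of DMSO-only cell control wells on each plate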
PTEN del growth: suppresses growth of cells with PTEN deletion | HCT116 PTEN-null viability, CellTiter-Glo, 60 h; active compounds read low | viability, % at 10 µM | 140,000 tested, 1.2% active;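 active = viability at or below a set limit, 4 SD under the median of all tested compounds, cut at about 3.7% in these data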;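 also: PTEN knockout HCT116 line with beta catenin targeted HCT116 as companion control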
H69AR growth 86K: growth inhibitors of human H69AR lung tumor cells. AID 598. 85,000 tested, 6% active. viability, % at 10 µM. H69AR lung tumor viability, ATP luminescence, 72 h; active compounds read low;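 active = viability at or below 40%; inactive = viability above 40%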;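 also: multidrug resistant small cell line overexpressing MRP-1 efflux transporter; 100% = mean luminescence of untreated control wells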
Fibroblast inh: blocks proliferation of human lung fibroblasts; viability, % at 10 µM; LL 47 human lung fibroblast viability, ATP luminescence; active compounds read low; AID 719; 85,000 tested, 1.1% active;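 active = viability at or below 50% in the single dose screen; inactive = viability above 50%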;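 also: compound exposure lasted 72 h before the ATP readout; 100% = median luminescence of untreated cell-only wells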
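Assay system: human lung fibroblast line LL 47, low passage. Input: 1,150 fibroblasts seeded per well. Times: overnight cell rest, 72 h compound treatment at 37 °C. Evaluation: % viability of median cell-only signal. Technique: luminescent ATP detection, CellTiter-Glo. Control set: cell-only wells, no compound.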
bCat KO growth: beta-catenin-lacking colon tumor cell growth suppression | HCT116 beta-catenin knockout viability, CellTiter-Glo, 60 h; active compounds read low | 140,000 tested, 1.5% active | AID 818 | viability, % at 10 µM;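 active = viability at or under a set limit, the compound median less 4 SD, cut at about 6% in these data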;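 also: 0% = Hyamine 1622 control at 20 µM and 100% = untreated cell control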
* marks the source's active call; other numbers are inactive results; x = no result given.

SMILES	HUVEC prolif 384	PTEN del growth	H69AR growth 86K	Fibroblast inh	bCat KO growth
O=C(CSc1nnc2c3c4c(sc3ncn12)CCCC4)NCc1ccco1	90.3	56.2	28.4*	101.6	53.4
COc1c(Cl)cnn(-c2ccc(C)cc2)c1=O	x	1.1*	x	x	1.2*
CCCCNc1nnc(SCC(=O)c2c[nH]c3ccccc23)s1	x	100.4	x	x	96.9
Cc1ccc2[nH]c(=O)c(CN(CCN3CCOCC3)C(=O)Nc3ccc(F)cc3)cc2c1	90.2	62.3	39.2*	95.8	65.3
CN1CCN(/C=N/C2=C(C#N)C(c3ccccc3)C3=C(CC(C)(C)CC3=O)O2)CC1 (configuration not stated)	85.8	100.6	38.7*	91.9	105.1
COc1cccc(-n2c(SCC(=O)Nc3cc(C)on3)nc3c([nH]c4ccccc43)c2=O)c1	78.5	78.5	92.3	78.1	75.1
C=CCNc1nc(NCc2ccccc2)c(C#N)c2c1CN(C)CC2	11.1*	46.4	29.5*	57.7	45.2
CCCCCCOC(=O)C[N+](C)(C)CCOC1CC2CCC1(C)C2(C)C (configuration not stated)	x	29.5	x	x	33.7
O=C(O)c1cnc(-c2ccccc2)nc1Sc1ccc(Cl)cc1Cl	x	93.5	x	x	92.7
CCn1cc(C(=O)Nc2nnc(C)s2)c(=O)c2cc(F)c(N3CCN(C(=O)c4ccco4)CC3)cc21	103.3	x	86.9	112.2	x
CCn1cc(C(=O)NCc2cccc(F)c2)c(=O)c2cc(F)c(N3CCN(C(=O)c4ccco4)CC3)cc21	63.1	32.6	16.2*	88.9	44.4
CN1C(=O)C(O)(CC(=O)c2ccc3c(c2)OCO3)c2ccccc21 (configuration not stated)	108.8	110.4	88.9	95.5	106.4
Cc1cccc(Nc2ncc3c(n2)CC(c2ccco2)CC3=O)c1 (configuration not stated)	92.4	75.1	29.8*	102.0	81.5
N#Cc1c(NCCN)nc(-c2ccccc2)c2c1CCCC2	88.8	34.2	6.0*	66.5	50.9
CCOc1ccc(S(=O)(=O)Nc2cccc(Cl)c2)cc1	55.1	x	10.0*	x	x
O=C(/C=C/Sc1ccccc1)c1ccccc1	45.5	1.4*	2.2*	8.3*	2.1*
Cc1cc(C(=O)CSc2nnc(Nc3ccccc3F)s2)c(C)n1CC1CCCO1 (configuration not stated)	87.4	87.8	92.1	102.2	81.6
COc1ccc(-c2cn3c(C)c(C(=O)Nc4cccc(NC(C)=O)c4)sc3n2)cc1	23.4*	65.7	26.4*	88.0	51.9
CNC(=O)C1C(=S)NC(N)=C(C#N)C1c1ccccc1 (configuration not stated)	x	1.0*	x	x	0.5*
CCOc1cc(NC(=O)c2ccco2)c(OCC)cc1NC(=O)c1cc(OC)c(OC)c(OC)c1	90.3	96.2	65.5	96.7	93.1
COc1ccc(CC(=O)NCc2ccco2)cc1OC	92.9	93.5	81.7	91.3	86.8
COc1ccc(C(=O)Nc2cc(C)c3c(=O)oc4ccccc4c3n2)cc1	48.9	106.7	38.7*	102.8	98.2
COc1ccccc1-c1c(C(F)(F)F)oc2cc(OC(=O)c3ccc([N+](=O)[O-])cc3)ccc2c1=O	x	76.5	x	x	88.7
Cc1ccccc1C(=O)c1c[nH]c(C(N)=O)c1	x	93.6	x	x	103.8
COc1cc(/C=C(\C#N)c2ccccn2)ccc1OCC(=O)Nc1c(Cl)cccc1Cl	x	86.6	x	x	80.8
SMILES	HUVEC prolif 384	PTEN del growth	H69AR growth 86K	Fibroblast inh	bCat KO growth
O=C(c1ccc2c(=O)n(Cc3ccc4c(c3)OCO4)c(=S)[nH]c2c1)N1CCCCC1	72.9	64.8	34.6*	93.0	79.7
Cn1nc([N+](=O)[O-])nc1Sc1ccc(Cl)cc1	x	77.7	x	x	83.9
NC(=O)c1ccc(NC(=O)COC(=O)c2c3c(nc4ccccc24)/C(=C\c2cccs2)CCC3)cc1	x	1.8*	x	x	1.8*
Cc1ccc(C)c(C(=O)Cn2ncc(Cl)c(Cl)c2=O)c1	2.2*	1.3*	0.4*	2.1*	1.8*
O=C(COC(=O)c1cc([N+](=O)[O-])ccc1NCc1ccccc1)NCc1ccccc1Cl	x	80.0	x	x	80.3
CC(=O)n1nc(-c2ccc(Cl)cc2)nc1NCc1ccco1	57.0	71.0	32.7*	74.1	62.4
CCOC(=O)COc1ccc2nsnc2c1	92.9	101.4	102.5	x	97.8
CCCn1c(CNc2ccccc2O)nc2ccccc21	99.9	47.7	26.8*	101.4	53.1
C/C=C/C(=O)OCC(=O)Nc1cc(-c2cc(C)c(C)cc2C)nn1-c1ccccc1	x	85.5	x	x	84.2
CCN=c1scc(-c2ccco2)n1/N=C/c1ccc(O)cc1	118.1	89.9	39.6*	122.3	103.8
Cc1n[nH]c(C)c1N1C(=O)c2cccc3c(N4CCCCCC4)ccc(c23)C1=O	83.5	64.7	35.0*	87.3	74.4
COc1ccc(CC(=O)Nc2ccc(-c3noc(-c4cc(OC)c(OC)c(OC)c4)n3)cc2)cc1	57.2	64.8	20.7*	98.5	72.3
